For 25 compounds, fold change (FC), EC50 and Activity results are on record in ChEMBL document CHEMBL4014338, “Discovery of Small Molecules as Multi-Toll-like Receptor Agonists with Proinflammatory and Anticancer Activities” (J Med Chem, 2017).

Holding throughout (assay type): cell-based
The target in data set [1] is Toll-like receptor 3 (Homo sapiens) (UniProt O15455). As to the kind of experiment: Agonist activity at human TLR3 expressed in HEK293 cells assessed as induction of NF-kB activation-mediated SEAP production at 25 uM after 24 hrs by HTS assay relative to control. The gist of the method:
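hTLR3 HEK293 SEAP reporter cells seeded at 5 × 10^4 cells/well for 24 h, exposed to 25 μM for 24 h. Supernatant SEAP detected with QUANTI-Blue (1 h, 37 °C, OD 620 nm). Activation normalized to untreated cells and expressed as fold change.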

Data set [2] has as its target T1, Toll-like receptor 3 (Homo sapiens, UniProt O15455).
T1 sequence (O15455 whole entry): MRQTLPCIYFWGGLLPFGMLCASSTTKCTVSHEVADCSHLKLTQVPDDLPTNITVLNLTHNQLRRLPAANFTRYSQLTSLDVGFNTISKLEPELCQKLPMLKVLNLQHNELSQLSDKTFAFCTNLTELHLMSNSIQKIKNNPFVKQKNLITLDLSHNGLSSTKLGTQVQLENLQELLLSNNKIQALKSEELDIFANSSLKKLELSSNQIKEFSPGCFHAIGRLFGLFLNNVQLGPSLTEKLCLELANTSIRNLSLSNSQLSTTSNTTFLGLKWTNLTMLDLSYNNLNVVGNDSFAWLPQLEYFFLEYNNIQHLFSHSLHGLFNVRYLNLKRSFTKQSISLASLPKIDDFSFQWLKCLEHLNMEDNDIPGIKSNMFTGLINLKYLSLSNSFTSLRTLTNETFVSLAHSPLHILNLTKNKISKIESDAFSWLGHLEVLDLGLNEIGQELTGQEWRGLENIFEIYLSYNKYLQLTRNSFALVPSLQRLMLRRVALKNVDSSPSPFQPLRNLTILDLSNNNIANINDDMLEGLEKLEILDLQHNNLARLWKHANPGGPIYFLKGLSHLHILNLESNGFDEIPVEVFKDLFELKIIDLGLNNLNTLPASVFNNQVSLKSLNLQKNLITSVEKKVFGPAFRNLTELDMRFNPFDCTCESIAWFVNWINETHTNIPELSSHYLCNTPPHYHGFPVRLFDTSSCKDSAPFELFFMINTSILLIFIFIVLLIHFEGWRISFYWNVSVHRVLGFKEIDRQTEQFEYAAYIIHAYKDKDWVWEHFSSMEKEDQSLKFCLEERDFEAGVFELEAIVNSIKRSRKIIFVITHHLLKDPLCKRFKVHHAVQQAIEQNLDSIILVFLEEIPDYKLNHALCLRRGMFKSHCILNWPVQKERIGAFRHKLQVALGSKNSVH
As to the kind of experiment: Agonist activity at human TLR3 expressed in HEK293 cells assessed as induction of NF-kB activation-mediated SEAP production after 24 hrs by HTS assay. Put shortly:
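Stable HEK293 lines expressing a single hTLR plus a SEAP reporter, grown in DMEM/10% FBS with selective antibiotics. Seeded at 5 × 10^4 cells/well for 24 h at 37 °C, then treated 24 h. Supernatant mixed with QUANTI-Blue, 1 h at 37 °C, OD 620 nm. Cognate agonists: Pam3CSK4 (TLR2), poly I:C (TLR3), LPS (TLR4), FLA-BS (TLR5), R848 (TLR7). EC50 as mean ± SD.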

For data set [3], the species on record is Homo sapiens. In words: Activation of NF-kB in HEK293 cells assessed as SEAP production at 30 uM after 24 hrs by HTS assay. The gist of the method:
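hTLR3-transfected HEK293 cells carrying an NF-κB-inducible SEAP reporter, seeded at 20,000 cells/well in duplicate; library compounds in DMSO at 30 μM final. Poly I:C 5 μg/mL as positive control; cells + medium + DMSO as negative control. SEAP in supernatant read by QUANTI-Blue; hits ranked on RMS values.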

Data set [4] deals with Toll-like receptor 3 (Homo sapiens) (UniProt O15455). In words: Agonist activity at human TLR3 expressed in HEK293 cells assessed as induction of NF-kB activation-mediated SEAP production at 30 uM after 24 hrs by HTS assay. Put shortly:
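HTS in HEK293 cells stably expressing human TLR3 plus an NF-κB-inducible SEAP reporter, seeded at 20,000 cells/well and run in duplicate. Library compounds in DMSO at 30 μM final. Poly I:C 5 μg/mL served as positive control and cells + medium + DMSO as negative control. SEAP in supernatant read by QUANTI-Blue; assay quality judged by Z′ factor.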

Data set [5] deals with HEK293. As to the kind of experiment: Cytotoxicity against HEK293 cells at 25 uM. To be noted: human, hek293, 25 µM.

The source made the active and inactive calls. The calls are words filed in the database; no cut-off is given here.

Turning to `COc1ccc(COc2cc3c(cc2OCc2ccc(OC)c(F)c2)C(=O)CC(C)(C)O3)cc1F`, the fold change (FC) in data set [1] worked out at 1.08.

For the compound `CC1(C)C=Cc2cc(O)c(OCc3ccc([N+](=O)[O-])cc3)cc2O1`, the fold change (FC) in data set [1] stood at 1.17.

In the case of `CC1(C)CC(O)c2cc(OCc3ccc(C(F)(F)F)cc3)c(OCc3ccc(C(F)(F)F)cc3)cc2O1` (stereo not given), in data set [1], the fold change (FC) is 2.36.

In the case of `CC1(C)C=Cc2cc(OCc3ccc([N+](=O)[O-])c(F)c3)c(OCc3ccc([N+](=O)[O-])c(F)c3)cc2O1`, the fold change (FC) in data set [1] came to 1.24.

As to `CC1(C)CC(O)c2cc(OCc3ccc(F)c(F)c3)c(OCc3ccc(F)c(F)c3)cc2O1` (stereo not given), the fold change (FC) in data set [1] stood at 0.95.

Turning to `CC1(C)CC(=O)c2cc(OCc3ccc([N+](=O)[O-])cc3)c(OCc3ccc([N+](=O)[O-])cc3)cc2O1`, in data set [1], the fold change (FC) turned out to be 1.76.

`CC1(C)C=Cc2cc(OCc3ccccc3[N+](=O)[O-])c(OCc3ccccc3[N+](=O)[O-])cc2O1`: the fold change (FC) in data set [1] turned out to be 1.08.

For the compound `CC1(C)CC(=O)c2cc(OCc3ccc(C(F)(F)F)cc3)c(OCc3ccc(C(F)(F)F)cc3)cc2O1`, the fold change (FC) in data set [1] came to 1.19.

Turning to `CC1(C)CC(O)c2cc(OCc3ccc([N+](=O)[O-])c(F)c3)c(OCc3ccc([N+](=O)[O-])c(F)c3)cc2O1` (stereo not given), in data set [1], the fold change (FC) was 2.34.

As for `CC1(C)C=Cc2cc(OCc3ccc(F)c(F)c3)c(OCc3ccc(F)c(F)c3)cc2O1`, the fold change (FC) in data set [1] stood at 0.99.

Take `O=[N+]([O-])c1ccc(COc2cc3c(cc2OCc2ccc([N+](=O)[O-])cc2)OC2(C=C3)CCCC2)cc1`: the fold change (FC) in data set [1] was 1.22.

Turning to `CC1(C)C=Cc2cc(OCc3cccc([N+](=O)[O-])c3)c(OCc3cccc([N+](=O)[O-])c3)cc2O1`, the fold change (FC) in data set [1] turned out to be 1.1.

In the case of `CC1(C)C=Cc2cc(OCc3ccc(C(F)(F)F)cc3)c(OCc3ccc(C(F)(F)F)cc3)cc2O1`, the fold change (FC) in data set [1] was 0.99.

Regarding `COc1ccc(COc2cc3c(cc2OCc2ccc(OC)c(F)c2)C(O)CC(C)(C)O3)cc1F` (stereo not given), the fold change (FC) in data set [1] is 1.34.

For orientation: EC50 means the concentration that produces a half-maximal response. Regarding `CC1(C)CC(O)c2cc(OCc3ccc([N+](=O)[O-])cc3)c(OCc3ccc([N+](=O)[O-])cc3)cc2O1` (stereo not given), in data set [1], the fold change (FC) turned out to be 2.5. Besides, in data set [2], the EC50 amounted to 42.5 µM.

As for `CC1(C)CC(=O)c2cc(OCc3ccc(F)c(F)c3)c(OCc3ccc(F)c(F)c3)cc2O1`, the fold change (FC) in data set [1] came to 1.22.

Turning to `O=[N+]([O-])c1ccc(COc2cc3c(cc2OCc2ccc([N+](=O)[O-])cc2)OC2(C=C3)CCCCC2)cc1`, in data set [1], the fold change (FC) is 1.

Take `CCC1(CC)C=Cc2cc(OCc3ccc([N+](=O)[O-])cc3)c(OCc3ccc([N+](=O)[O-])cc3)cc2O1`: in data set [1], the fold change (FC) is 1.16.

With `COc1ccc(COc2cc3c(cc2OCc2ccc(OC)c(F)c2)OC(C)(C)C=C3)cc1F`, the fold change (FC) in data set [1] was 1.06.

Regarding `CC1(C)C=Cc2cc(OC(=O)c3ccc([N+](=O)[O-])cc3)c(OC(=O)c3ccc([N+](=O)[O-])cc3)cc2O1`, the fold change (FC) in data set [1] is 1.65.

On to `CC1(C)C=Cc2cc(OCc3ccc([N+](=O)[O-])cc3)c(OCc3ccc([N+](=O)[O-])cc3)cc2O1`, for which, in data set [3], the result was inactive. Besides, in data set [4], the outcome was Active. For the same compound, the Activity entry in data set [5] is “Non-Toxic”. The fold change (FC) in data set [1] amounted to 5.34. In addition, the EC50 in data set [2] was found to be 22.3 µM.

As for `CC1(C)C=Cc2cc(OCc3ccccc3)c(OCc3ccccc3)cc2O1`, the fold change (FC) in data set [1] was found to be 1.09.

On to `CC1(C)CC(=O)c2cc(OCc3ccc([N+](=O)[O-])c(F)c3)c(OCc3ccc([N+](=O)[O-])c(F)c3)cc2O1`, for which the fold change (FC) in data set [1] was 1.22.

Turning to `COc1cc2c(cc1OCc1ccc([N+](=O)[O-])cc1)C=CC(C)(C)O2`, in data set [1], the fold change (FC) is 1.19.

For the compound `O=[N+]([O-])c1ccc(COc2cc3c(cc2OCc2ccc([N+](=O)[O-])cc2)OC2(C=C3)CCCCCC2)cc1`, the fold change (FC) in data set [1] amounted to 1.07.
